Values after ≈ are worked out from the molar mass of the structure shown.
Legend:
Staphylococcus aureus [1] = assay: Antibacterial activity against methicillin-resistant Staphylococcus aureus ATCC 43300 assessed as reduction bacterial growth after 16 hrs by TECAN SPARK microplate reader analysis; format: functional
How it was run: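 Broth microdilution in TSB: single colony grown overnight at 37 °C, diluted 100-fold and grown to mid-log phase. 2-fold serial compound dilutions mixed 1:1 with bacteria at 1 × 10^6 CFU/mL, incubated 16 h at 37 °C, absorbance read at 600 nm. MIC taken as lowest concentration giving complete growth inhibition.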

Staphylococcus aureus [2] = assay: Antibacterial activity against Staphylococcus aureus ATCC 29213 assessed as reduction bacterial growth after 16 hrs by TECAN SPARK microplate reader analysis; format: functional
How it was run: (§1)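 Single colony grown overnight in 4 mL TSB at 37 °C, diluted 100-fold and grown to mid-log phase. Compounds 2-fold serially diluted in TSB and mixed 1:1 with bacteria in TSB (1 × 10^6 CFU/mL). Incubated 16 h at 37 °C, then A600 read. MIC taken as the lowest concentration giving complete growth inhibition.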

Escherichia coli [3] = assay: Antibacterial activity against Escherichia coli ATCC 25922 assessed as reduction bacterial growth after 16 hrs by TECAN SPARK microplate reader analysis; format: functional; how it was run: as §1
Pseudomonas aeruginosa = assay: Antibacterial activity against Pseudomonas aeruginosa CMCC 10104 assessed as reduction bacterial growth after 16 hrs by TECAN SPARK microplate reader analysis; format: functional; how it was run: as §1
Bacillus subtilis = assay: Antibacterial activity against Bacillus subtilis ATCC 6633 assessed as reduction bacterial growth after 16 hrs by TECAN SPARK microplate reader analysis; format: functional; how it was run: as §1
Enterococcus faecalis = assay: Antibacterial activity against Enterococcus faecalis ATCC 29212 assessed as reduction bacterial growth after 16 hrs by TECAN SPARK microplate reader analysis; format: functional; how it was run: as §1
Acinetobacter baumannii = assay: Antibacterial activity against Acinetobacter baumannii ATCC 19606 assessed as reduction bacterial growth after 16 hrs by TECAN SPARK microplate reader analysis; format: functional; how it was run: as §1
Klebsiella pneumoniae = assay: Antibacterial activity against Klebsiella pneumoniae ATCC 10031 assessed as reduction bacterial growth after 16 hrs by TECAN SPARK microplate reader analysis; format: functional; how it was run: as §1
[4] = Hemolytic activity in mouse red blood cells assessed as hemolysis incubated for 1 hr by TECAN SPARK microplate reader analysis; format: toxicity, cell-based, Erythrocyte; conditions: red blood cells (erythrocytes)
How it was run: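 Mouse RBCs washed three times in 1× PBS by centrifugation (3500 rpm, 10 min) and made up as a 5% v/v suspension. Incubated with 2-fold serially diluted compound in PBS for 1 h at 37 °C, then centrifuged. Supernatant diluted in PBS and A540 read. % hemolysis calculated relative to 1% Triton X-100 (100%) and PBS (0%).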

Escherichia coli [5] = assay: Drug resistance, ratio of MIC for Escherichia coli ATCC 25922 after 25 passages to MIC for Escherichia coli ATCC 25922 after initial exposure; format: functional
How it was run: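 Serial passage resistance selection: after each broth MIC determination, bacteria from the 1/2 MIC well were withdrawn and diluted to 1 × 10^6 CFU/mL for the next MIC measurement. Repeated for 25 passages; MIC after passage 25 compared with the initial MIC.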

| Compound | MIC (Staphylococcus aureus [1]) [µg/mL] | MIC (Staphylococcus aureus [2]) [µg/mL] | MIC (Escherichia coli [3]) [µg/mL] | MIC (Pseudomonas aeruginosa) [µg/mL] | MIC (Bacillus subtilis) [µg/mL] | MIC (Enterococcus faecalis) [µg/mL] | MIC (Acinetobacter baumannii) [µg/mL] | MIC (Klebsiella pneumoniae) [µg/mL] | HC50 at 1 h [4] [µg/mL] | Ratio (Escherichia coli [5]) |
| --- | --- | --- | --- | --- | --- | --- | --- | --- | --- | --- |
| COc1cccc(OC)c1C(=O)N[C@@H]1C(=O)N2[C@@H]1SC(C)(C)[C@@H]2C(=O)O [METHICILLIN] | 250 (≈ 657 µM) |  |  |  |  |  |  |  |  |  |
| COLISTIN |  | 250 | 3.91 |  |  |  |  |  |  |  |
| CCCCN1C(=O)[C@H](CCCCN)N(Cc2ccc(-c3ccc(CN4C(=O)N(CCCC)C(=O)[C@@H]4CCCCN)cc3)cc2)C1=O | 125 (≈ 198 µM) | 62.5 (≈ 98.8 µM) | 125 (≈ 198 µM) | 125 (≈ 198 µM) | 15.6 (≈ 24.7 µM) | 250 (≈ 395 µM) | 62.5 (≈ 98.8 µM) | 15.6 (≈ 24.7 µM) |  |  |
| CCCCCCN1C(=O)[C@H](CCCCN)N(Cc2cccc(CN3C(=O)N(CCCCCC)C(=O)[C@@H]3CCCCN)c2)C1=O | 250 (≈ 408 µM) | 31.2 (≈ 51 µM) | 250 (≈ 408 µM) | 31.2 (≈ 51 µM) | 7.81 (≈ 12.7 µM) | 62.5 (≈ 102 µM) | 125 (≈ 204 µM) | 62.5 (≈ 102 µM) |  |  |
| CO[C@H]1/C=C/O[C@@]2(C)Oc3c(C)c(O)c4c(O)c(c(/C=N/N5CCN(C)CC5)c(O)c4c3C2=O)NC(=O)/C(C)=C\C=C\[C@H](C)[C@H](O)[C@@H](C)[C@@H](O)[C@@H](C)[C@H](OC(C)=O)[C@@H]1C [RIFAMPIN] |  | 0.12 (≈ 0.146 µM) | 7.81 (≈ 9.49 µM) |  |  |  |  |  |  |  |
| O=C(O)c1cn(C2CC2)c2cc(N3CCNCC3)c(F)cc2c1=O [CIPROFLOXACIN] |  | 0.39 (≈ 1.18 µM) |  |  |  |  |  |  |  |  |
| CN(C)[C@@H]1C(O)=C(C(N)=O)C(=O)[C@@]2(O)C(O)=C3C(=O)c4c(O)cccc4[C@@](C)(O)[C@H]3C[C@@H]12 [TETRACYCLINE] |  | 0.98 (≈ 2.21 µM) | 7.81 (≈ 17.6 µM) |  |  |  |  |  |  |  |
| CCCCCCN1C(=O)[C@H](CCCCNC(=N)N)N(Cc2cccc(-c3cccc(CN4C(=O)N(CCCCCC)C(=O)[C@@H]4CCCCNC(=N)N)c3)c2)C1=O | 7.81 (≈ 10.1 µM) | 1.95 (≈ 2.52 µM) | 7.81 (≈ 10.1 µM) | 15.6 (≈ 20.2 µM) | 3.91 (≈ 5.06 µM) | 7.81 (≈ 10.1 µM) | 15.6 (≈ 20.2 µM) | 3.91 (≈ 5.06 µM) | 73.7 |  |
| GENTAMICIN |  |  |  |  |  |  |  |  |  | 32 |
| CCCCCCCCN1C(=O)[C@H](CCCCN)N(Cc2ccc(-c3ccc(CN4C(=O)N(CCCCCCCC)C(=O)[C@@H]4CCCCN)cc3)cc2)C1=O | 250 (≈ 336 µM) | 31.2 (≈ 41.9 µM) | 250 (≈ 336 µM) | 250 (≈ 336 µM) | 15.6 (≈ 21 µM) | 31.2 (≈ 41.9 µM) | 62.5 (≈ 83.9 µM) | 62.5 (≈ 83.9 µM) |  |  |
| CC1(C)S[C@@H]2[C@H](NC(=O)Cc3ccccc3)C(=O)N2[C@H]1C(=O)O [PENICILLIN G] |  | 0.98 (≈ 2.93 µM) | 250 (≈ 748 µM) |  |  |  |  |  |  |  |
| CCCCCCCN1C(=O)[C@H](CCCCN)N(Cc2ccc(-c3ccc(CN4C(=O)N(CCCCCCC)C(=O)[C@@H]4CCCCN)cc3)cc2)C1=O | 62.5 (≈ 87.2 µM) | 3.91 (≈ 5.45 µM) | 7.81 (≈ 10.9 µM) | 15.6 (≈ 21.8 µM) | 3.91 (≈ 5.45 µM) | 7.81 (≈ 10.9 µM) | 7.81 (≈ 10.9 µM) | 7.81 (≈ 10.9 µM) | 156 |  |
| CCCCCCN1C(=O)[C@H](CCCCN)N(Cc2ccc3cc(CN4C(=O)N(CCCCCC)C(=O)[C@@H]4CCCCN)ccc3c2)C1=O | 15.6 (≈ 23.6 µM) | 3.91 (≈ 5.9 µM) | 15.6 (≈ 23.6 µM) | 15.6 (≈ 23.6 µM) | 7.81 (≈ 11.8 µM) | 31.2 (≈ 47.1 µM) | 31.2 (≈ 47.1 µM) | 1.95 (≈ 2.94 µM) | 59.9 |  |
| CCCCCCN1C(=O)[C@H](CCCCN)N(Cc2ccc(CCc3ccc(CN4C(=O)N(CCCCCC)C(=O)[C@@H]4CCCCN)cc3)cc2)C1=O | 15.6 (≈ 21.8 µM) | 1.95 (≈ 2.72 µM) | 3.91 (≈ 5.45 µM) | 125 (≈ 174 µM) | 7.81 (≈ 10.9 µM) | 7.81 (≈ 10.9 µM) | 3.91 (≈ 5.45 µM) | 3.91 (≈ 5.45 µM) | 20.9 |  |

Reference: ChEMBL document CHEMBL5576109, “Hydantoin derivative dimers as broad-spectrum antimicrobial agents against ESKAPE pathogens with enhanced killing rate and stability” (RSC Med Chem, 2024)
